# In the library only some 3.7% were active in any assay of this set; here they are far more common.
# DENV2 CPE: inhibitors of DENV2 cytopathic effect | DENV2-infected cells, cytopathic effect rescue, plate reader | CPE inhibition, % at 9.99 µM | actives 1.7% (n = 350,000); in the data active = CPE inhibition above about 20%, passing the limit was not always enough; inconclusive = no clear call, values can overlap the other calls; tested in BHK-21 cells;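 note: 0% = median of neutral control wells and 100% = median of positive control wells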
# F508del corr: CFTR F508del correction in bronchial cells | activity (quench increase), % at 7.58 µM | actives 0.36% (n = 350,000) | CFBE cells, YFP halide quenching; stimulated with forskolin plus potentiator P3; % fluorescence drop versus neutral controls | AID 720511;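 active = mean added fluorescence quench of at least 8% versus neutral control, with both replicates also reaching 8%; inconclusive = only one of the mean or replicate conditions met; inactive = mean below 8% and not both replicates reaching 8%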;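 note: cells transiently co-express mutant CFTR-F508del with the halide-sensitive YFP; corrector assay measuring rescue of mutant channel to the surface after 24 h compound exposure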
# E-selectin induc: induces E-selectin expression in human endothelial cells; AID 686992; actives 0.37% (n = 260,000); activation, % at 7.58 µM; P16581; HUVEC E-selectin immunofluorescence imaging; normalized: neutral wells 0, TNF-alpha wells 100;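 active = mean E-selectin-positive cell signal at least 10% of the positive control, reached in at least 60% of replicates, without over 20% cell loss; inconclusive = no rule given, readout overlaps actives, possibly toxicity-flagged; inactive = the rest, including those meeting only one limit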
#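 Test system – human umbilical vein endothelial cells (HUVEC), E-selectin induction · Input – 3,000 HUVEC seeded per well · Buffer or medium – EGM-2, gelatin · Compound dosing – single-point compound dose · Detection – immunofluorescence imaging · Measure – percent E-selectin-positive cells · Controls – TNF-alpha high, DMSO low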
# FGF22 binding-1: FGF22 (human) thermal shift binding. recombinant FGF22 thermal shift, SYPRO orange fluorescence; percent of sucrose octasulfate shift, DMSO zero. actives 1.5% (n = 340,000). activity (Tm shift, normalised), % at 9.99 µM;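 active = mean Tm shift, scaled 0 neutral to 100 positive control, at about 1.3% or above, every replicate too, limit read from the data; inconclusive = no clear call, values can overlap the other calls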
# Target sequence (Q9HCT0 whole entry, looked up): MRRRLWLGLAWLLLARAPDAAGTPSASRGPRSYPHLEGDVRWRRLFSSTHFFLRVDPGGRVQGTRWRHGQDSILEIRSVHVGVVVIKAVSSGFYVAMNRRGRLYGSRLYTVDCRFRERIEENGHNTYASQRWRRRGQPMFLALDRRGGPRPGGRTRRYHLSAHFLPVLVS
# ERAP1 HTS inh: blocks human ERAP1 aminopeptidase activity | actives 0.15% (n = 340,000) | Q9NZ08 | recombinant ERAP1, Leu-AMC fluorescence, 60 min | inhibition, % at 10.7 µM;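 active = mean replicate inhibition of at least 30%, or all replicates individually reaching that 30% level; inactive = mean below 30% and not every replicate reaching it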;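 note: 0% = neutral control wells and 100% = L-leucinethiol positive control wells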
# FGF22 binding-2: FGF22 (human) binding in thermal shift. actives 2% (n = 1,000). shares compounds with FGF22 binding-1. recombinant FGF22 thermal shift, SYPRO orange fluorescence. AID 720646. thermal shift activity, °C (ΔTm) at 38 µM;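 active = fitted rise in melting shift crosses a set limit at or below the top valid dose tested; inconclusive = flat fit at mid-level activity, or a poor quality fit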
# TSA no protein: compound-only SYPRO artifact for FGF22 binders. shares compounds with FGF22 binding-1. compound-only SYPRO orange thermal shift counter-screen, no protein. AC50, µM (highest dose often 38 µM). actives 2% (n = 1,000);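 active = rising signal whose fitted curve reaches the 0.54 level within the top valid dose, showing a melting point, actives reach about 13 µM in these data; inactive = the rest, including activity in the opposite direction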; note: value is where the raw curve crosses a fixed level and not half-maximal
# * marks the source's active call; other numbers are inactive results; i = inactive; ? = inconclusive; . = no result shown.
SMILES,DENV2 CPE,F508del corr,E-selectin induc,FGF22 binding-1,ERAP1 HTS inh,others
CCC1CN1P(=O)(N1CCCC1)N1CC1CC (stereo unspecified),0,5,0,0,1,
Cc1ccc2nc(-c3ccc(CN4CCC(n5c(=O)[nH]c6cc(Cl)ccc65)CC4)cc3)c(-c3ccccc3)nc2c1,52*,1,1,0,-1,
O=C(Cc1ccccn1)N1CCCCN2[C@H](C1)[C@@H](c1ccc(C#Cc3ccccc3)cc1)[C@@H]2CO,-6,3,0,0,-1,
Nc1cnn(-c2ccccc2)c(=O)c1Cl,30*,0,.,0,2,
CN(C)CC#Cc1ccc([C@H]2[C@@H](CO)N3CCCCN(C(=O)Cc4ccccn4)C[C@H]23)cc1,30*,-1,0,0,-1,
COc1ccc(OC(=O)N(C)C[C@H]2OCc3ccccc3-c3c(n(C)c4ccccc34)C(=O)N([C@H](C)CO)C[C@H]2C)cc1,7,1,0,.,0,
CCOC(=O)C(c1c(O)c2ccccc2oc1=O)c1c(O)c2ccccc2oc1=O,-1,-1,0,1.8*,-2,FGF22 binding-2=0.003;TSA no protein=i
CCC1(CC)C(=O)C=CNC1=O,-4,29*,2,0,-4,
O=C(O)C(Br)Br,70*,-2,.,0,-6,
COC(=O)[C@H]1[C@H](CO)[C@H]2Cn3c(ccc(C4=CCCCC4)c3=O)[C@@H]1N2C(=O)CC1CC1,-6,-1,0,0,2,
COC(=O)[C@H]1[C@H](CO)[C@H]2Cn3c(ccc(C4=CCCCC4)c3=O)[C@@H]1N2CC1CCCC1,-3,-2,0,.,1,
Cn1cnc([N+](=O)[O-])c1Sc1ccc([N+](=O)[O-])cc1,-4,0,-5,43*,3,
COC(=O)[C@H]1[C@H](CO)[C@H]2Cn3c(ccc(C4=CCCCC4)c3=O)[C@@H]1N2CCc1ccccc1,-12,3,0,0,1,
COc1ccc(C#Cc2ccc3c(c2)O[C@H](CN(C)S(=O)(=O)c2ccccc2F)[C@@H](C)CN([C@@H](C)CO)S3(=O)=O)cc1,7,-1,0,2.1*,-3,FGF22 binding-2=0.016;TSA no protein=2.4µM*
CCOC(=O)[C@]12Cc3ccccc3[C@H]1N(CCC(=O)OC)C(=O)c1cc(OC)ccc12,30*,2,0,0,.,
Cc1cccc(S(=O)(=O)N2[C@@H]3c4ccc(-c5cccc(F)c5)c(=O)n4C[C@H]2[C@H](CO)[C@H]3C(=O)O)c1,4,0,0,0,.,
CP(=O)(O)CN1CCCCC1,-2,1,.,44*,-2,
COC(=O)[C@H]1[C@H](CO)[C@H]2Cn3c(ccc(C4=CCCC4)c3=O)[C@@H]1N2S(=O)(=O)c1cn(C)cn1,-2,0,0,0,2,
C/C=C/c1ccc([C@@H]2[C@H]3CN(C(=O)Cc4ccncc4)CCCCN3[C@H]2CO)cc1,82*,-3,0,1.3*,1,FGF22 binding-2=0.039;TSA no protein=i
CC(C)c1ccc(-n2c(O)c(/C=N/NC(=O)c3ccccc3O)c(=O)[nH]c2=S)cc1,16,-1,0,1.4*,.,FGF22 binding-2=0.37;TSA no protein=i
CCC1(CC(C)C)C(=O)NC(=S)NC1=O,-9,-1,0,0,4,
N#Cc1cccc(-c2ccc([C@H]3[C@H](CO)N4CCCCN(C(=O)Cc5ccncc5)C[C@@H]34)cc2)c1,-13,1,0,0,0,
c1ccc(-c2ccncc2)cc1,-1,-4,.,0,1,

# Bioassay records as filed in PubChem.
